Laboratory results published in ChEMBL document CHEMBL1157324, “Lophocladines, bioactive alkaloids from the red alga Lophocladia sp” (J Nat Prod, 2006).
Activity calls are given as the source filed them. The rule behind the calls is not given here.

How the values were obtained:
[1] = tested on: NCI-H460; assay: Induction of morphological changes in human NCI-H460 cells at 13.5 uM after 6 days; type: functional
[2] = tested on: MDA-MB-435; assay: Cell cycle arrest in human MDA-MB-435 cells assessed as accumulation at G2/M phase at 20 uM after 24 hrs by flow cytometry; type: functional
Outline: (§1)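 MDA-MB-435 cells grown in IMEM with 10% FBS and gentamycin. Exposed 24 h to vehicle or sample, harvested and stained with Krishan's reagent. Propidium iodide intensity read by flow cytometry, with quality-control samples each run. Percentage of cells in each cycle phase fitted by manual analysis.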

[3] = tested on: A10; assay: Induction of microtubule depolymerization in rat A10 cells at 113 uM after 24 hrs by indirect immunofluorescence technique; type: functional, cell-based
Outline: (§2)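 A-10 cells on glass coverslips in Basal Medium Eagle with 10% FBS, treated 18-24 h. Methanol-fixed, blocked with 10% calf serum, probed with monoclonal β-tubulin antibody then FITC sheep anti-mouse secondary for 1 h. Nuclei stained with 0.1 μg/mL DAPI. Examined by fluorescence microscopy.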

[4] = tested on: A10; assay: Induction of actin microfilament disrupting activity in rat A10 cells at 113 uM after 24 hrs; type: functional, cell-based
Outline: (§3)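 A-10 rat aortic smooth muscle cells on glass coverslips in BME with 10% fetal calf serum, treated 24 h. Fixed in 3% paraformaldehyde, permeabilised with 0.2% Triton X-100, reduced with sodium borohydride. Actin stained 45 min with 100 nM TRITC-phalloidin, DNA with DAPI. Examined by fluorescence microscopy.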

[5] = tested on: MDA-MB-435; assay: Cell cycle arrest in human MDA-MB-435 cells assessed as accumulation at G1 phase at 20 uM after 24 hrs by flow cytometry; type: functional; outline: as §1
[6] = tested on: NCI-H460; assay: Induction of morphological changes in human NCI-H460 cells at 13.5 uM after 24 hrs; type: functional, cell-based
[7] = tested on: MDA-MB-435; assay: Cell cycle arrest in human MDA-MB-435 cells assessed as accumulation at S phase at 20 uM after 24 hrs by flow cytometry; type: functional; outline: as §1
[8] = tested on: A10; assay: Induction of microtubule depolymerization in rat A10 cells at 45 uM after 24 hrs by indirect immunofluorescence technique; type: functional; conditions: A10, 24 h; outline: as §2
[9] = tested on: A10; assay: Induction of nucleus breakdown into micronuclei in rat A10 cells; type: functional, cell-based; outline: as §2
[10] = tested on: NCI-H460; assay: Cytotoxicity against human NCI-H460 cells after 48 hrs by MTT assay; type: functional, cell-based; conditions: NCI-H460, 48 h
Outline: (§4)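 Cells grown in RPMI-1640 with L-glutamine, 1 mM pyruvate, penicillin/streptomycin, 0.2% bicarbonate and 10% FBS, seeded at 6000 cells/well. After 24 h, compound in DMSO diluted into serum-free medium was added (DMSO under 1% final), as a single screening concentration or a dilution series. Viability by MTT reduction after 48 h.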

[11] = tested on: A10; assay: Induction of actin microfilament disrupting activity in rat A10 cells at 45 uM after 24 hrs; type: functional, cell-based; outline: as §3
[12] = tested on: MDA-MB-435; assay: Cytotoxicity against human MDA-MB-435 cells after 48 hrs by SRB assay; type: functional, cell-based; conditions: MDA-MB-435, 48 h
Outline: (§5)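 MDA-MB-435 cells grown in IMEM with 10% FBS, attached 24 h in 96-well plates, then exposed 48 h to compound or EtOH vehicle. Fixed with 10% TCA at 4 °C for 1 h, stained with 0.4% SRB for 30 min, washed with 1% HOAc, solubilised in 10 mM Tris. Absorbance read at 560 nm. IC50 taken from linear portion of log dose-response curves.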

[13] = tested on: N2a; assay: Cytotoxicity against mouse Neuro2a cells at 45 uM after 48 hrs by MTT assay; type: functional, cell-based; outline: as §4
[14] = biological target: Delta-type opioid receptor (Homo sapiens) (UniProt P41143); assay: Agonist activity at human delta opioid receptor expressed in CHO cells assessed as inhibition of forskolin-stimulated adenylyl cyclase relative to [D-Pen2,D-Pen5]-enkephalin; type: functional, cell-based
Outline: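 δ-Opioid receptor-expressing CHO cells washed with serum-free F12 Ham's medium, labelled 8 h with 1.2 μCi [3H]adenine. Then 40 min at 37 °C with 50 μM Ro20-1724, peptidase inhibitors (10 μM bestatin, 30 μM captopril, 50 μM L-leucyl-L-leucine), 50 μM forskolin and varied ligand concentrations. [3H]cAMP isolated on cation-exchange resin and alumina, counted with [14C]cAMP recovery correction.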

[15] = tested on: MDA-MB-435; assay: Cytotoxicity against human MDA-MB-435 cells at 450 uM after 48 hrs by SRB assay; type: functional, cell-based; outline: as §5
[16] = tested on: NCI-H460; assay: Cytotoxicity against human NCI-H460 cells at 45 uM after 48 hrs by MTT assay; type: functional, cell-based; outline: as §4
[17] = Displacement of radiolabeled MK801 from NMDA receptor at 10 uM
Outline: (§6)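 Receptor screen run by the NIMH Psychoactive Drug Screening Program. Each compound at 10 μM incubated with the relevant receptor preparation; percent inhibition of radioligand binding determined.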

[18] = biological target: Delta-type opioid receptor (Homo sapiens) (UniProt P41143); assay: Displacement of [3H][D-Ala2,D-Leu5]enkephalin from human cloned delta opioid receptor at 10 uM; outline: as §6

Delta-type opioid receptor (Homo sapiens), sequence (P41143 whole entry): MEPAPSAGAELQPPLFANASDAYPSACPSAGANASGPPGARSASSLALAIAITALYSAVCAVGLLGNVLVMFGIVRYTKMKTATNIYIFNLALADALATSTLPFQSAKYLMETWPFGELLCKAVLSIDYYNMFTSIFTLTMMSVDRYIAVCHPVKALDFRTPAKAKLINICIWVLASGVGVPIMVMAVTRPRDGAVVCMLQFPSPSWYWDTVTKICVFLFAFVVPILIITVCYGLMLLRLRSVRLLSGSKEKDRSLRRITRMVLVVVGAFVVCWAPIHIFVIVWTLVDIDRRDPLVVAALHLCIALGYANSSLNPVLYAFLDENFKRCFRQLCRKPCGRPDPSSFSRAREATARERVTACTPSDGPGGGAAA

SMILES	Activity [1] [%]	Activity [2] [%]	Activity [3]	Activity [4]	Activity [5] [%]	Activity [6]	Activity [7] [%]	inhibition at 45 µM [8] [%]	Activity [9]	IC50 [10] [µM]	Activity [11]	IC50 [12] [µM]	Activity [13]	Activity [14]	Activity [15]	Activity [16]	inhibition [17] [%]	inhibition [18] [%]
Nc1ncc(-c2ccccc2)c2ccncc12 [LOPHOCLADINE B]	80	72.2	Active	inactive	19.8	Active	8	85	Active	64.6	inactive	3.1	inactive					
O=c1[nH]cc(-c2ccccc2)c2ccncc12													inactive	inactive	inactive	inactive	50	50
